ChEMBL document CHEMBL5329174, “Discovery of benzoxazole-thiazolidinone hybrids as promising antibacterial agents against Staphylococcus aureus and Enterococcus species” (RSC Med Chem, 2023)
Converted amounts (≈) assume the structure as drawn.

Legend:
[1] = tested on: Escherichia coli; test: Antibacterial activity against Escherichia coli ATCC 25922 assessed as reduction in bacterial growth; type: functional
Method in brief: (§1)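 CLSI broth microdilution in cation-supplemented Mueller–Hinton broth II; overnight starter cultures (37 °C, shaking, 18–24 h) adjusted by OD600 to ~10^6 CFU/mL. Compounds dosed from DMSO stocks (10 mg/mL stock) as two-fold dilutions, 64–0.5 mg/L. Plates held 37 °C, 18–24 h. MIC = lowest concentration without visible growth. Three independent runs, each in duplicate.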

[2] = tested on: Acinetobacter baumannii; test: Antibacterial activity against Acinetobacter baumannii BAA-1605 assessed as reduction in bacterial growth; type: functional; method in brief: as §1
[3] = tested on: Pseudomonas aeruginosa; test: Antibacterial activity against Pseudomonas aeruginosa ATCC 27853 assessed as reduction in bacterial growth; type: functional; method in brief: as §1
[4] = tested on: Klebsiella pneumoniae; test: Antibacterial activity against Klebsiella pneumoniae BAA-1705 assessed as reduction in bacterial growth; type: functional; method in brief: as §1
[5] = tested on: Staphylococcus aureus; test: Antibacterial activity against Staphylococcus aureus ATCC 29213 assessed as reduction in bacterial growth; type: functional; method in brief: as §1
[6] = Cytotoxicity against african green monkey Vero cells assessed as reduction in cell viability incubated for 72 hrs by MTT assay; type: toxicity, cell-based; details: chlorocebus sabaeus
Method in brief: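 Vero (ATCC CCL-81) cells seeded at ~10^3 per well, 37 °C, 5% CO2. After 24 h, compound added at 100–12.5 μg/mL for 72 h. MTT then given for 4 h at 37 °C, formazan dissolved in DMSO, absorbance read at 540 nm. CC50 taken as the concentration giving 50% viability loss; doxorubicin as positive control; triplicate.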

[7] = tested on: Staphylococcus aureus; test: Antibacterial activity against methicilin-resistant Staphylococcus aureus NRS 193 assessed as reduction in bacterial growth; type: functional
Method in brief: (§2)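 CLSI broth microdilution in cation-supplemented Mueller–Hinton broth II. Starter cultures were grown overnight at 37 °C with shaking from a single MHA colony, then diluted by OD600 to ~10^6 CFU/mL. Compounds came from 10 mg/mL DMSO stocks and were tested two-fold from 64 to 0.5 mg/L. Plates were incubated 37 °C for 18–24 h. MIC was taken as the lowest concentration with no visible growth. Three independent runs, each in duplicate.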

[8] = tested on: Staphylococcus aureus; test: Antibacterial activity against methicilin-resistant Staphylococcus aureus NRS 191 assessed as reduction in bacterial growth; type: functional; method in brief: as §2
[9] = tested on: Staphylococcus aureus; test: Antibacterial activity against methicilin-resistant Staphylococcus aureus NRS 194 assessed as reduction in bacterial growth; type: functional; method in brief: as §2
[10] = tested on: Staphylococcus aureus; test: Antibacterial activity against methicilin-resistant Staphylococcus aureus NRS 100 assessed as reduction in bacterial growth; type: functional; method in brief: as §2
[11] = tested on: Staphylococcus aureus; test: Antibacterial activity against vancomycin-resistant Staphylococcus aureus VRS 12 assessed as reduction in bacterial growth; type: functional; method in brief: as §2
[12] = tested on: Staphylococcus aureus; test: Antibacterial activity against methicilin-resistant Staphylococcus aureus NRS 198 assessed as reduction in bacterial growth; type: functional; method in brief: as §2
[13] = tested on: Staphylococcus aureus; test: Antibacterial activity against methicilin-resistant Staphylococcus aureus NRS 129 assessed as reduction in bacterial growth; type: functional; method in brief: as §2
[14] = tested on: Staphylococcus aureus; test: Antibacterial activity against vancomycin-resistant Staphylococcus aureus VRS 1 assessed as reduction in bacterial growth; type: functional; method in brief: as §2
[15] = tested on: Staphylococcus aureus; test: Antibacterial activity against methicilin-resistant Staphylococcus aureus NRS 119 assessed as reduction in bacterial growth; type: functional; method in brief: as §2
[16] = tested on: Staphylococcus aureus; test: Antibacterial activity against methicilin-resistant Staphylococcus aureus NRS 192 assessed as reduction in bacterial growth; type: functional; method in brief: as §2
[17] = tested on: Staphylococcus aureus; test: Antibacterial activity against vancomycin-resistant Staphylococcus aureus VRS 4 assessed as reduction in bacterial growth; type: functional; method in brief: as §2
[18] = tested on: Staphylococcus aureus; test: Antibacterial activity against methicilin-resistant Staphylococcus aureus NRS 186 assessed as reduction in bacterial growth; type: functional; method in brief: as §2

SMILES: CN(C)c1ccc(/C=C2\S/C(=N/c3nc4ccccc4o3)NC2=O)cc1
- MIC [1]: > 64 µg/mL
- MIC [2]: > 64 µg/mL
- MIC [3]: > 64 µg/mL
- MIC [4]: > 64 µg/mL
- MIC [5]: > 64 µg/mL

SMILES: O=C1N/C(=N\c2nc3ccccc3o2)S/C1=C\c1ccc(Cl)cc1
- MIC [1]: > 64 µg/mL
- MIC [2]: > 64 µg/mL
- MIC [3]: > 64 µg/mL
- MIC [4]: > 64 µg/mL
- MIC [5]: 8 µg/mL (≈ 22.5 µM)

SMILES: COc1ccc(/C=C2\S/C(=N/c3nc4ccccc4o3)NC2=O)cc1O
- MIC [1]: > 64 µg/mL
- MIC [2]: > 64 µg/mL
- MIC [3]: > 64 µg/mL
- MIC [4]: > 64 µg/mL
- MIC [5]: 4 µg/mL (≈ 10.9 µM)

SMILES: COc1cccc2c1C(=O)c1c(O)c3c(c(O)c1C2=O)C[C@@](O)(C(=O)CO)C[C@@H]3O[C@H]1C[C@H](N)[C@H](O)[C@H](C)O1 [DOXORUBICIN]
- CC50 at 72 h [6]: 10 µg/mL (≈ 18.4 µM)

SMILES: O=C1N/C(=N\c2nc3ccccc3o2)S/C1=C\c1ccc(F)cc1
- MIC [1]: > 64 µg/mL
- MIC [2]: > 64 µg/mL
- MIC [3]: > 64 µg/mL
- MIC [4]: > 64 µg/mL
- MIC [5]: 8 µg/mL (≈ 23.6 µM)

SMILES: O=C1N/C(=N\c2nc3ccccc3o2)S/C1=C\c1cccc([N+](=O)[O-])c1
- MIC [1]: > 64 µg/mL
- MIC [2]: > 64 µg/mL
- MIC [3]: > 64 µg/mL
- MIC [4]: > 64 µg/mL
- MIC [5]: > 64 µg/mL

SMILES: O=C1N/C(=N\c2nc3ccccc3o2)S/C1=C\c1ccccc1O
- MIC [1]: > 64 µg/mL
- MIC [2]: > 64 µg/mL
- MIC [3]: > 64 µg/mL
- MIC [4]: > 64 µg/mL
- MIC [5]: 4 µg/mL (≈ 11.9 µM)

SMILES: O=C1N/C(=N\c2nc3ccccc3o2)S/C1=C\c1cccc(F)c1
- MIC [1]: > 64 µg/mL
- MIC [2]: > 64 µg/mL
- MIC [3]: > 64 µg/mL
- MIC [4]: > 64 µg/mL
- MIC [5]: 8 µg/mL (≈ 23.6 µM)

SMILES: O=C1N/C(=N\c2nc3ccccc3o2)S/C1=C\c1ccccn1
- MIC [1]: > 64 µg/mL
- MIC [2]: > 64 µg/mL
- MIC [3]: > 64 µg/mL
- MIC [4]: > 64 µg/mL
- MIC [5]: 8 µg/mL (≈ 24.8 µM)

SMILES: O=C1N/C(=N\c2nc3ccccc3o2)S/C1=C\c1ccc([N+](=O)[O-])cc1
- MIC [1]: > 64 µg/mL
- MIC [2]: > 64 µg/mL
- MIC [3]: > 64 µg/mL
- MIC [4]: > 64 µg/mL
- MIC [5]: > 64 µg/mL

SMILES: COc1cccc(/C=C2\S/C(=N/c3nc4ccccc4o3)NC2=O)c1
- MIC [1]: > 64 µg/mL
- MIC [2]: > 64 µg/mL
- MIC [3]: > 64 µg/mL
- MIC [4]: > 64 µg/mL
- MIC [5]: > 64 µg/mL

SMILES: COc1ccc(/C=C2\S/C(=N/c3nc4ccccc4o3)NC2=O)cc1
- MIC [1]: > 64 µg/mL
- MIC [2]: > 64 µg/mL
- MIC [3]: > 64 µg/mL
- MIC [4]: > 64 µg/mL
- MIC [5]: > 64 µg/mL

SMILES: O=C1CS/C(=N/c2nc3ccccc3o2)N1
- MIC [1]: > 64 µg/mL
- MIC [2]: > 64 µg/mL
- MIC [3]: > 64 µg/mL
- MIC [4]: > 64 µg/mL
- MIC [5]: 8 µg/mL (≈ 34.3 µM)

SMILES: C[C@@H](O)[C@H]1C(=O)N2C(C(=O)O)=C(S[C@@H]3CN[C@H](C(=O)N(C)C)C3)[C@H](C)[C@H]12 [MEROPENEM]
- MIC [7]: 64 µg/mL (≈ 167 µM)
- MIC [8]: 64 µg/mL (≈ 167 µM)
- MIC [9]: 1 µg/mL (≈ 2.61 µM)
- MIC [10]: 32 µg/mL (≈ 83.4 µM)
- MIC [11]: 8 µg/mL (≈ 20.9 µM)
- MIC [12]: 64 µg/mL (≈ 167 µM)
- MIC [13]: 4 µg/mL (≈ 10.4 µM)
- MIC [14]: 64 µg/mL (≈ 167 µM)
- MIC [5]: 0.125 µg/mL (≈ 0.326 µM)
- MIC [15]: 64 µg/mL (≈ 167 µM)
- MIC [16]: 8 µg/mL (≈ 20.9 µM)
- MIC [17]: 64 µg/mL (≈ 167 µM)
- MIC [18]: 8 µg/mL (≈ 20.9 µM)
